# LMPTP inh: blocks human LMPTP phosphatase; recombinant LMPTP-A, OMFP fluorogenic substrate, fluorescence intensity; inhibition, % at 20 µM; 360,000 compounds, 0.22% hits; AID 651560;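 active = compounds that cut the enzyme signal by at least half of the control window in the single-dose screen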;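 note: plate controls were DMSO wells with enzyme plus substrate for no effect and substrate without enzyme for full effect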
# Target sequence (P24666 whole entry, looked up): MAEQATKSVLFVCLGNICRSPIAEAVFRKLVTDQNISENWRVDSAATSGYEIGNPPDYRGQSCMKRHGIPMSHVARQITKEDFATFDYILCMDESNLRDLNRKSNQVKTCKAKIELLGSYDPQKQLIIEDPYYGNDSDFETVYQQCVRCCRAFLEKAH
#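 Assay system: LMPTP-A enzyme. Input: 0.625 nM LMPTP-A final. Probe or stimulus: 400 µM OMFP. Compound dosing: single 20 µM dose. Schedule: 50 min dark incubation at room temperature. Detection: fluorescence intensity of OMFP turnover product. Read-out: percent inhibition versus substrate-only and uninhibited controls. Benchmarks: no-enzyme low control, uninhibited high control.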
# STEP block: inhibitors of human striatal-enriched phosphatase STEP | P54829 | inhibition, % at 20 µM | recombinant STEP, OMFP fluorogenic substrate, fluorescence | 360,000 compounds, 0.25% hits;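 active = inhibition at 20 µM, scaled per plate between control wells, above about 37%, limit read from the data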;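 note: 0% = DMSO with enzyme and substrate and 100% = substrate only without enzyme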
# Target sequence (P54829 whole entry, looked up): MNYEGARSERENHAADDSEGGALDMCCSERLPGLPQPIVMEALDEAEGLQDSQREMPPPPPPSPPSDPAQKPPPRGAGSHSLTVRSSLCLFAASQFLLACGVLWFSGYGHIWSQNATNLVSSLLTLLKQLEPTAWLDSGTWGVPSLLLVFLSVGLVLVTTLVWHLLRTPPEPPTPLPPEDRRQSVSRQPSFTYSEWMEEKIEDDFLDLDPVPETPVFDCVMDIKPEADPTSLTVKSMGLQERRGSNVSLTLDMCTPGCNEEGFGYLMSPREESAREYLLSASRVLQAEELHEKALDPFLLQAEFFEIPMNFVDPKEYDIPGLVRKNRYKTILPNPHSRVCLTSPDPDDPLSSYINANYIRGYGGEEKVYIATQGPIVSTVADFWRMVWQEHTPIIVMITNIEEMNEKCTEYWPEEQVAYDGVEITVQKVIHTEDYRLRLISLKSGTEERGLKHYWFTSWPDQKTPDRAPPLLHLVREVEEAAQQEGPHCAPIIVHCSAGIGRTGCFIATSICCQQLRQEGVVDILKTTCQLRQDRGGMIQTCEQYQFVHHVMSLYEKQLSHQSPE
#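 Material: STEP (striatal-enriched tyrosine phosphatase) enzyme, cell-free | Medium: 50 mM Bis-Tris pH 6.0 with 2.5 mM DTT and 0.005% Tween 20 | Read-out: Percent inhibition scaled to no-enzyme and uninhibited-enzyme controls, plate-pattern corrected | Signal: Fluorescence read at 480 nm ex / 540 nm em | Times: 20 min reaction, room temperature, in the dark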
# HKDC1 inh: HKDC1 (human) hexokinase inhibition; recombinant HKDC1, G6PDH/diaphorase resazurin coupled fluorescence; inhibition, % at 20 µM; 340,000 compounds, 0.16% hits; AID 493160;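 active = inhibition above about 35% when tested at 20 µM, limit read from the data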;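 note: plate controls were DMSO wells with enzyme for no effect and DMSO wells lacking enzyme for full effect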
#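 Test system: HK5 enzyme. Quantity: 5 µg/mL HK5 final. Reagent: glucose and ATP substrates. Schedule: 90 min reaction incubation at room temperature, dark. Technique: resazurin-to-resorufin fluorescence via G6PDH and diaphorase coupling, 525/613 nm. Control set: DMSO wells with and without enzyme mix.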
# Scp-1 inhibitor: blocks human Scp-1 phosphatase activity | Q9GZU7 | Recombinant Scp1, phosphopeptide, malachite green phosphate absorbance | inhibition, % at 20 µM | 340,000 compounds, 0.88% hits;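 active = inhibition above about 50% at 20 µM, limit read from the data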;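 note: plate controls were DMSO wells with enzyme for no effect and wells lacking enzyme for full effect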
#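 Test system: SCP-1 phosphatase catalytic domain, residues 76-261 | Compound dosing: One concentration, 20 µM, with 1.0% DMSO | Schedule: 45 min room-temperature reaction, 5 min colour, 30 min stabiliser | Detection: Absorbance at 630 nm | Read-out basis: % inhibition of SCP-1 phosphate liberation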
# SUMO1-SIM PPI: SUMO1-SIM interaction modulation; inhibition, % at 20 µM; P63165; AID 602429; 360,000 compounds, 0.33% hits; SUMO1 binding to a labelled peptide, TR-FRET, 1 h; in the data active = inhibition above about 37%
# DNMT1 block: inhibitors of human DNMT1; DNMT1 molecular beacon, Hinp1I cleavage, fluorescence; AID 588458; inhibition (reported as % activation of signal), % at 10 µM; P26358; 360,000 compounds, 0.83% hits; in the data active = inhibition above about 50%
# HKDC1 act conf: confirmation of human HKDC1 activators | shares compounds with HKDC1 inh | recombinant HKDC1, G6PDH/diaphorase resazurin fluorescence; hits give low values | inhibition, % at 20 µM | 740 compounds, 14% hits | AID 504708;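 active = inhibition at or below a set negative limit, negative inhibition meaning the enzyme was activated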
# Starred values were filed as active, the others as inactive; . = no result shown. Shown are actives, neighbours in structure and some others; about 1.8% of the full set was active somewhere.
SMILES,LMPTP inh,STEP block,HKDC1 inh,Scp-1 inhibitor,SUMO1-SIM PPI,DNMT1 block,HKDC1 act conf
COc1ccc(O)c(/C=N/NC(=S)Nc2cccc(S(=O)(=O)N(C)C)c2)c1,1.2,1.5,-30.6,-16.9,6.4,-12.5,.
CCOC(=O)/C=C/[C@H]1CCc2cccc(C)c2O1,1.6,-1.8,-4.4,-6.5,5.4,9.0,.
CCN(Cc1ccncc1)Cc1ccc(Br)cc1,-2.6,1.8,-3.5,-5.0,-2.0,-5.6,.
Nc1nc(Cl)c(N)c(NCC2(CO)CC(CCc3ccccc3)C2)n1 (centres undefined),1.0,-8.0,42.1*,-4.7,-1.4,-12.2,2.2
CCN(c1ccc(NC(=O)COC(=O)/C=C/c2ccco2)cc1)C(C)C,-0.9,2.2,-2.4,2.1,-26.0,-4.6,.
CC1(OC(=O)CCc2ccccc2)C(=O)C=C2C=C(c3ccc(C#N)cc3)N(Cc3ccccc3)C=C2C1=O (centres undefined),3.4,0.9,36.4*,8.2,3.2,-8.0,-9.2
Oc1ccc(/C=N/Nc2ccnc3cc(Cl)ccc23)c(O)c1O,45.8,14.0,37.0*,-12.4,9.7,-7.3,-21.0
CC1=C(SCc2ccccc2)C(=O)c2ccccc2C1=O,6.3,7.4,44.0*,-10.5,21.1,76.0*,23.9
COc1cccc(NC(=O)CN(C)CC(=O)Nc2ccc(C)c(S(=O)(=O)N3CCOCC3)c2)c1,-1.2,-2.4,-3.5,-4.6,-0.9,-2.4,.
CC1(C)Cc2c(c(N3CCOCC3)nc3sc4c(NCC5CCCO5)nnnc4c23)CS1 (centres undefined),1.6,2.3,44.9*,-4.3,5.0,-6.7,12.0
O=c1c2ccccc2nc(/C=C/c2cccnc2)n1CCc1ccccc1,1.7,-0.1,33.8,-6.6,-2.8,-9.1,38.8
CNCc1ccccc1Sc1cc(O)ccc1O,1.2,0.3,64.2*,0.6,-2.3,-28.8,64.6
CCC(=O)N1CCC1(C)C(=O)Nc1cc(OC)ccc1OC (centres undefined),-1.3,-0.3,.,.,1.8,3.6,.
CCOC(=O)c1c(NC(=O)CSc2nnnn2-c2ccc(OC)cc2)sc(C)c1C,1.8,-1.5,-48.5,-4.1,-3.1,-1.3,-42.3*
CCOC(=O)C(C(=O)OCC)c1cc(Br)c2noc3c2c1C(=O)c1ccccc1-3,23.7,-4.7,53.8*,27.1,36.0,57.1*,28.0
O=C1C(=Cc2ccc(Br)o2)C(=O)c2ccccc21,78.4*,95.8*,35.5*,65.5*,103.2*,108.3*,35.6
CC1(C(=O)NS(=O)(=O)c2cccs2)CCN1C(=O)CC1CC1 (centres undefined),-0.1,-4.2,.,.,3.6,11.4,.
Cc1cc(-c2ccc(C(C)C)c(S(=O)(=O)N3CCN(c4ccccn4)CC3)c2)on1,6.3,0.6,-2.6,-4.5,5.7,-7.2,.
Cc1cc(C(F)F)n2ncc(C(=O)NCCc3ccc(Cl)cc3)c2n1,1.4,-0.4,38.6*,-4.7,4.9,0.8,36.2
O=Nc1c(O)ccc2cc(S(=O)(=O)O)ccc12,-3.1,1.7,33.6,35.7,-4.8,9.9,14.8
O=C(O)c1cc(O)c2c(c1)[C@@H]([C@H]1c3cc(C(=O)O)cc(O)c3C(=O)c3c(O[C@@H]4O[C@H](CO)[C@@H](O)[C@H](O)[C@H]4O)cccc31)c1cccc(OC3O[C@H](CO)[C@@H](O)[C@H](O)[C@H]3O)c1C2=O (some centres undefined),92.4*,97.6*,83.2*,92.4*,119.3*,97.8*,50.9
CN(C)c1ccc(CNc2ccccn2)cc1,-0.7,-1.2,-3.5,-5.0,-2.0,2.4,.
O=C(Nc1cc(S(=O)(=O)N2CCOCC2)ccc1N1CCOCC1)c1cccs1,-2.9,2.1,-6.0,-4.6,0.4,-0.8,.
COC(=O)C[C@H]1C[C@H]2c3cc(NC(=O)Nc4ccc(F)cc4)ccc3O[C@H]2[C@@H](CO)O1,-0.5,1.0,.,.,12.3,-2.4,.
Cc1n[nH]c(=O)c2c(NC(=O)CSc3nnc(C4CC4)n3C)oc(C)c12,-5.6,-2.7,39.7*,-8.6,-17.3,-1.0,-13.9
SMILES,LMPTP inh,STEP block,HKDC1 inh,Scp-1 inhibitor,SUMO1-SIM PPI,DNMT1 block,HKDC1 act conf
COc1cc(SC#N)ccc1N=Cc1c(C)[nH]n(-c2ccc(Cl)cc2)c1=O,2.2,0.9,-40.7,-15.0,5.6,-25.1,-38.2*
COc1cc(F)ccc1-c1csc(C(NC(C)=O)c2ccc(F)c(F)c2)n1 (centres undefined),-1.5,-1.4,.,.,-0.6,10.0,.
O=C(Nc1cc(S(=O)(=O)N2CCOCC2)ccc1O)c1ccc(S(=O)(=O)N2CCCCC2)cc1,0.5,-1.0,-3.2,-6.5,10.5,-5.9,.
O=C1CCCN1C(=O)CSc1ccc2ccccc2n1,-0.7,0.3,6.8,-1.7,5.8,-0.7,.
CC(C)C[C@H]1CNC(=O)C(=O)N1C[C@@H]1CCCN1C[C@H](Cc1ccccc1)N1C[C@H](Cc2ccccc2)N(CCc2ccccc2)C(=O)C1=O,1.2,.,.,.,4.0,.,.
CCc1ccc(S(=O)(=O)Nc2ccc(O)c3ccccc23)cc1,1.3,-1.1,44.0*,-7.7,-16.7,-17.9,20.4
O=C(CN1CCCC1c1cccs1)N1CCN(S(=O)(=O)c2cccc(F)c2)CC1 (centres undefined),0.5,-1.8,-4.2,-2.8,4.1,-3.7,.
O=c1c2ccccc2nc(/C=C/c2cccnc2)n1Cc1ccccc1,1.0,-4.7,81.4*,-0.8,-0.4,0.2,60.7
Cc1cc2c(cc1C)NC(=O)C(C)CN2 (centres undefined),0.0,-1.8,.,.,-6.1,-12.7,.
COC(=O)CCC(=O)OC1(C)C(=O)C2=CN(c3ccccc3)C(c3ccc(OC)cc3)=CC2=C(Br)C1=O (centres undefined),4.1,3.4,38.2*,3.5,-3.7,-14.6,28.6
CC(C)(C=O)C1=CC(=O)c2ccccc2C1=O,-0.8,-2.9,50.7*,-9.3,-7.6,-33.6,41.2
COc1ccccc1NS(=O)(=O)c1cc(NC(=O)c2sccc2C)ccc1N1CCOCC1,4.0,-0.4,-1.5,-9.0,5.6,-10.6,.
O=C(NCCc1ccccc1)c1cnn2c(C(F)F)cc(C3CC3)nc12,0.2,2.6,47.0*,4.5,1.6,-0.2,59.8
COCCN(C(=S)Nc1ccc(OC)cc1)C1CCN(C(C)C)CC1,-3.1,5.0,-9.9,-0.2,-1.7,1.6,.
Cc1cccc(C)c1NC(=O)C(c1ccnc2ccccc12)n1c(=O)c(-c2ccco2)nc2ccccc21 (centres undefined),3.3,.,.,.,-12.5,.,.

# Source: PubChem
